Sampled rows, rich in hits. Any-hit rate of the full collection: about 3%.
Granule exo inh = lytic granule exocytosis inhibition; inhibition, % at 10 µM; AID 651702; actives 0.66% (n = 360,000); TALL-104 LAMP-1 surface exposure, flow cytometry; cells stimulated with thapsigargin and PMA;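 active = inhibition above about 55%, limit read from the data; inconclusive = no clear call, values can overlap the other calls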
HNF4A DNA FP = change in binding of human HNF4 alpha to DNA; P41235; HNF4a-FITC DNA binding, fluorescence polarization, 1 h; activity change, % at 10 µM; actives 0.3% (n = 360,000); in the data active = activity change above about 30%, passing the limit was not always enough
Target sequence (P41235 whole entry, looked up): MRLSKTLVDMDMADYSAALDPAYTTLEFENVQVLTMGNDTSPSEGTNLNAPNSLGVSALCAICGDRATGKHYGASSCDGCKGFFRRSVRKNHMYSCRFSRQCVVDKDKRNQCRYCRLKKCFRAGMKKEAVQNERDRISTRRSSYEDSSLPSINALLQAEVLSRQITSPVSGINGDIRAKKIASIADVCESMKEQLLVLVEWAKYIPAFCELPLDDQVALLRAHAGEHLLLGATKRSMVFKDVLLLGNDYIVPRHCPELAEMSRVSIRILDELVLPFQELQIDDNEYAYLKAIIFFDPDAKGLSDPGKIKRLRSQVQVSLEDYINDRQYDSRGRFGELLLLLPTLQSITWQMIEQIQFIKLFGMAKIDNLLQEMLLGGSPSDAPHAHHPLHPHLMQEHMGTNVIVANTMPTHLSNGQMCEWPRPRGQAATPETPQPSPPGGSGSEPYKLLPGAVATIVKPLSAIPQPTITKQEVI
Pemphigus Ab inh = inhibitors of pemphigus antibody binding to human desmoglein-3. P32926. DSG3-coupled beads, scFv-anti-DSG3-GFP binding, flow cytometry; stronger effect = lower value. binding (percent of control), % at 10 µM. actives 0.48% (n = 310,000);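 active = binding more than 3 SD below its plate's average and above zero; inconclusive = below that plate limit but binding exactly zero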;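 also: hits lower antibody fragment binding to DSG3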
Cardio protect = myocardial damage modulation in H9c2 cells; H9c2 cardiomyocytes, H2O2 injury protection, ATPLite, 2 h; protection from H2O2 cell death, % at 20 µM; actives 0.63% (n = 360,000); AID 588492;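 active = compounds giving at least 50% protection of heart cells from peroxide-induced death in the single-dose screen, raw or plate-pattern-corrected value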;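 also: 0% = DMSO wells with peroxide and 100% = DMSO wells without peroxide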
SENP1 FRET inh = blocks the human SENP1 SUMO protease catalytic domain; recombinant SENP1 catalytic domain, CyPet-SUMO1-YPet FRET cleavage; AID 624204; inhibition, % at 10 µM; actives 0.21% (n = 360,000); Q9P0U3;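 active = inhibition at least 30% at 10 µM, raw YFP signal under a set limit, fluorescence ratio 0.5 to 1.5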;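 also: 0% = enzyme with DMSO and 100% = no enzyme wells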
Target sequence (Q9P0U3 419-644 limits assumed): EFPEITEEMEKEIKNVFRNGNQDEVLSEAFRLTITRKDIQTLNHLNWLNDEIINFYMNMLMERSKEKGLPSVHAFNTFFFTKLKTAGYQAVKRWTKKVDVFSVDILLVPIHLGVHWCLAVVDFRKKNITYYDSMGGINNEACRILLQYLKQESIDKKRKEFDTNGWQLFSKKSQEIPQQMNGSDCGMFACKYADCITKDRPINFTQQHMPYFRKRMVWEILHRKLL
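Material – human SENP1 catalytic domain · Input – SENP1 enzyme, 20 pM final · Compound dosing – single concentration of 10 µM compound, 0.5% DMSO final · Timing – enzyme reaction for 50 min at room temperature, dark · Measured by – FRET fluorescence in CFP and YFP emission channels · Control set – no-enzyme wells low, DMSO-plus-enzyme wells high control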
Myeloid diff 2 = promotes myeloid progenitor differentiation. calls only at 10 µM. actives 1% (n = 360,000). ER-HoxA9 myeloid progenitors, lysozyme-GFP differentiation, flow cytometry;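 active = normalized GFP-positive differentiation at or above the plate's own cutoff, the solvent-only control mean plus 3 SD; inconclusive = no clear call, values can overlap the other calls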;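 also: cells exposed to compound for four days before flow analysis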
Exocytosis CP01 = lytic granule exocytosis inhibition. actives 11% (n = 1,500). shares compounds with Granule exo inh. TALL-104 cells, LAMP-1 externalization, flow cytometry; stimulated with PMA plus thapsigargin. inhibition, % at 10 µM; in the data active = inhibition above about 60%;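 also: 0% = stimulated vehicle wells and 100% = unstimulated wells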
An asterisk follows results filed as active; i = inactive; ? = inconclusive; / = no result shown; + = active, no number.

SMILES | Granule exo inh | HNF4A DNA FP | Pemphigus Ab inh | Cardio protect | SENP1 FRET inh | Myeloid diff 2 | Exocytosis CP01
COc1ccc(C2CCCN2CC(O)COc2ccccc2C(C)C)cc1 (centres undefined) | 63.4* | 1.0 | 118.6 | -14.2 | 0.5 | i | -12.1
COC(=O)Cc1c(CSc2ccccc2)oc2ccc(O)c(CN(C)C)c12 | 58.3* | 9.2 | 97.0 | 4.5 | -0.6 | i | -2.0
Cc1ccc(S(=O)(=O)CCC(=O)c2ccc(O)cc2O)cc1 | 104.0* | 2.6 | 101.6 | -15.8 | -4.5 | i | 44.5
Cc1ccc(-n2c(N)c(C#N)c(-c3ccccc3)c(C#N)c2=O)cc1 | -5.3 | 2.0 | 101.8 | -8.5 | 0.4 | i | /
CCCCCCCCN1C(=O)[C@H](CC(=O)NCc2ccc(OC)c(OC)c2)C[C@@]2(C(=O)OC)CC(C)(C)CC=C12 | 2.4 | -3.9 | / | / | 0.2 | i | /
C/C(=N\NC(=O)c1nnn(-c2nonc2N)c1-c1ccc(Cl)c(Cl)c1)c1ccncc1 | 0.2 | 0.5 | 108.2 | 3.7 | 3.2 | i | /
Cc1ccc(S(=O)(=O)N2CCN(Cc3ccccn3)CC2)cc1 | 1.3 | -2.6 | 107.6 | -0.6 | -1.6 | i | /
Cn1c(Cl)c(C(=O)Nc2ccc(Cl)cc2)c2ccccc21 | 68.7* | 2.1 | / | -5.2 | 1.1 | i | -1.3
OCCCNc1ncnc2oc(-c3ccccc3)c(-c3ccccc3)c12 | 65.7* | 5.3 | 95.5 | 3.2 | 1.2 | i | -6.4
C=Cc1ccc(Cn2nc(-c3ccccc3)ccc2=O)cc1 | -8.9 | -1.1 | 90.6 | -11.5 | 2.3 | i | /
N#Cc1c(-c2c(Cl)cccc2Cl)noc1/C=C/Nc1ccc(C(=O)O)cc1 | -7.8 | 2.0 | 109.1 | -5.9 | -55.0 | i | /
OC(CNCCC1C=Nc2ccccc21)Cn1c2ccc(Cl)cc2c2cc(Cl)ccc21 (centres undefined) | 70.8* | 3.3 | 129.0 | -19.8 | 0.3 | ? | 12.3
c1cc(-c2ccsc2)n2cnnc2c1 | 1.3 | -3.1 | / | 9.9 | -0.4 | i | /
COc1cccc(CN2C(=O)[C@H]3Cc4c([nH]c5ccccc45)C(C)(C)N3C2=O)c1 | 77.9* | -2.0 | 104.5 | 6.8 | -30.1 | i | -8.8
COc1ccc(-c2cc(=O)oc3c(C)c(O)ccc23)cc1 | 7.2 | 14.4 | 101.8 | 33.6 | -23.5 | i | /
Cc1ccc2nc3c(c(Nc4ccc(O)cc4)c2c1)CCC3 | 60.7* | 7.4 | 118.1 | -10.1 | 2.0 | ? | -10.6
CC1CCN(C(=O)Cn2nnc(-c3ccccc3)n2)CC1 | 58.2* | -2.1 | 95.4 | -4.5 | 2.4 | i | -11.7
Cc1ccc(S(=O)(=O)N(C)C)cc1NC(=O)C1CCCC1 | -1.7 | -1.0 | 114.9 | 0.9 | -23.7 | i | /
COCCNC(=O)C(=O)c1c(-c2ccccc2)[nH]c2ccccc12 | -0.7 | -0.4 | 103.2 | 6.9 | 0.5 | i | /
CC1CCCC(C)N1C(=O)COC(=O)CCc1nc2ccccc2c(=O)[nH]1 (centres undefined) | -0.5 | 0.9 | 107.9 | 48.2 | 1.5 | i | /
CN(C)CCCN(C(=O)c1ccc([N+](=O)[O-])s1)c1nc2cc3c(cc2s1)OCCO3 | 5.6 | -2.3 | 99.8 | -18.9 | 0.0 | i | /
Clc1ccc(CSc2nnc(-c3ccccn3)n2Cc2cccs2)cc1Cl | 1.5 | -0.9 | / | -18.4 | -1.5 | i | /
Cc1ccc2c(CN(C)Cc3cccc(F)c3)cc(=O)oc2c1C | 7.2 | 0.4 | 104.5 | -2.4 | 1.1 | i | /
Nc1nc(CSc2n[nH]c(-c3ccccc3)n2)nc(Nc2ccccc2)n1 | -2.0 | -1.4 | 56.2 | -13.4 | 3.5 | i | /
Fc1ccc(Nc2cccc3nccnc23)cc1 | 2.2 | 3.0 | 105.5 | -11.7 | 15.6 | i | /
SMILES | Granule exo inh | HNF4A DNA FP | Pemphigus Ab inh | Cardio protect | SENP1 FRET inh | Myeloid diff 2 | Exocytosis CP01
Cc1cccc(-n2ncc3c(Nc4ccc(F)cc4)ncnc32)c1 | 12.4 | -2.3 | 99.5 | -27.4 | 2.3 | i | /
COc1ccc(N2CC(O)=C(c3nc(-c4ccc(Br)cc4)cs3)C2=N)cc1 | -7.4 | 6.1 | 95.3 | 2.3 | -1.2 | i | /
Clc1cccc(C2Nc3cccc4cccc(c34)N2)c1Cl | 93.2* | 1.1 | 112.5 | -7.3 | -1.5 | i | -2.0
COC(=O)CNC(c1ccccc1)c1cc(Br)ccc1NC(=O)CCN1CCOCC1 (centres undefined) | 77.5* | 2.9 | 109.7 | -6.6 | 0.6 | i | -4.8
N#CC1=C(N)Oc2cc(N)ccc2C1c1cccc(Br)c1 (centres undefined) | 71.8* | 13.4 | 123.0 | -3.3 | -22.8 | / | -10.8
COc1ccc(OC)c(NC(=O)c2ccccc2N(C)S(=O)(=O)c2ccc(C)cc2)c1 | 61.0* | -3.8 | 122.0 | -5.3 | -1.4 | i | -12.8
COc1cc(OC)cc(C(=O)Nc2ccc(-c3nc4ccccc4o3)cc2)c1 | 99.8* | -3.8 | 110.2 | 119.7* | -1.5 | i | 39.1
CCOC(=O)C1=C(C)NC(=O)NC1c1ccc(NC(C)=O)cc1 (centres undefined) | -3.4 | 5.7 | 104.5 | 8.1 | 5.0 | i | /
O=S(=O)(NC1CCN(S(=O)(=O)c2ccc3c(c2)OCCO3)C1)c1c(F)cccc1F (centres undefined) | -1.8 | -5.8 | 101.2 | 1.8 | -0.4 | i | /
Cc1cccc(-n2ccnc2SCC(=O)Nc2cccc(S(=O)(=O)NC3=NCCC3)c2)c1C | -1.5 | -2.1 | 109.6 | -3.9 | 1.1 | i | /
COc1ccc(OC)c(CN2CCC(Cc3ccccc3)CC2)c1 | 59.9* | -3.1 | 96.5 | 1.4 | 0.9 | i | -12.2
N#Cc1ccc(Oc2cnccn2)cc1 | 3.0 | -2.5 | 92.6 | -2.1 | 2.3 | i | /
CC(=O)c1c(CSc2ccccc2)oc2ccc(O)c(CN(C)C)c12 | 65.7* | -1.4 | 99.9 | 2.3 | 0.9 | i | -12.6
COc1cccc(C(=O)C(CCC#N)c2ccccc2)c1 (centres undefined) | -5.6 | 1.6 | 104.5 | -7.9 | 2.3 | i | /
O=C(Nc1ccc2oc(-c3ccccc3F)nc2c1)c1ccc2c(c1)OCCO2 | 85.1* | -1.8 | 105.1 | 12.4 | -6.4 | i | 44.6
